Holding throughout (type): functional
Assay [1] has as its system Candida albicans. In words: Antifungal activity against Candida albicans after 24 hrs. The essentials: (§1)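 Candida yeasts were tested by NCCLS microdilution in RPMI 1640 buffered with 0.165 M MOPS and incubated at 35 °C. Compounds were dissolved in DMSO and serially diluted in medium. Isolates came from ATCC or the clinic. The MIC was read at 24 h as the lowest concentration achieving ≥80% growth inhibition versus the control.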

Another assay relates to Candida parapsilosis. Nature of the assay: Antifungal activity against Candida parapsilosis after 24 hrs. As to conditions: Lodderomyces parapsilosis. The essentials:
as §1

For the next assay, the system named is Cryptococcus neoformans. Nature of the assay: Antifungal activity against Cryptococcus neoformans after 72 hrs. The essentials: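 Cryptococcus neoformans was tested by NCCLS serial dilution in MOPS-buffered (0.165 M) RPMI 1640 at 35 °C. Compounds were dissolved in DMSO and diluted in medium. The MIC was read at 72 h as the lowest concentration giving turbidity inhibition of ≥80% relative to the growth control.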

The subject of a further assay is Trichophyton rubrum. In words: Antifungal activity against Trichophyton rubrum. The essentials: (§2)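 Dermatophytes were tested by NCCLS serial dilution in RPMI 1640 with 0.165 M MOPS and incubated at 28 °C. Compounds were dissolved in DMSO and diluted in medium. Strains came from ATCC or clinical isolates. The MIC was read at 7 d as the lowest concentration reducing turbidity by ≥80% relative to the drug-free control.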

For a further assay, the system named is Fonsecaea compacta. Nature of the assay: Antifungal activity against Fonsecaea compacta. The essentials: (§3)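 NCCLS broth serial dilution in RPMI 1640 buffered with 0.165 M MOPS. Compounds were dissolved in DMSO and serially diluted in medium. Strains came from ATCC or clinical isolates. The growth MIC for filamentous fungi was read at 7 d, taken as the lowest concentration giving ≥80% turbidity inhibition versus the growth control.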

In the next assay the test system is Aspergillus fumigatus. In words: Antifungal activity against Aspergillus fumigatus. The essentials: as §3
In the next assay the test system is Microsporum. In words: Antifungal activity against Microsporum gypseum. An outline of the steps: as §2
For assay [2], the system named is Candida albicans. Nature of the assay: Antifungal activity against fluconazole-resistant Candida albicans 0511655 after 24 hrs. An outline of the steps: (§4)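 Broth serial dilution MIC per NCCLS in 96-well format; medium RPMI 1640 buffered with 0.165 M MOPS; compounds dissolved in DMSO and serially diluted in medium; clinical C. albicans isolates incubated at 35 °C, read at 24 h; MIC = lowest concentration giving turbidity […] inhibition relative to growth control; fluconazole and I-6 as control drugs.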

Assay [3] relates to Candida albicans. Nature of the assay: Antifungal activity against fluconazole-resistant Candida albicans 01010 after 24 hrs. The essentials: as §4
For assay [4], the system named is Candida albicans. In words: Antifungal activity against fluconazole-resistant Candida albicans 18 after 24 hrs. An outline of the steps: as §4
Assay [5] has as its system Candida albicans. In words: Antifungal activity against fluconazole-resistant Candida albicans 25 after 24 hrs. An outline of the steps:
as §4

In brackets after ≈: the same amount, converted by molar mass.

Drawing on ChEMBL document CHEMBL1137547, “Synthesis and antifungal activities of novel 2-aminotetralin derivatives” (2007), this text covers MIC for 13 molecules.

For orientation: MIC means the least concentration at which growth counts as inhibited.

Take `CCCCCCCCNC1CCc2cc(OC)ccc2C1` (stereo not drawn): the MIC in the assay with Candida albicans [1] was 0.0625 µM (≈ 0.0181 µg/mL); in the assay on Candida parapsilosis it was 16 µM (≈ 4.63 µg/mL); in the assay on Cryptococcus neoformans it was 16 µM (≈ 4.63 µg/mL); against Trichophyton rubrum, 8 µM (≈ 2.32 µg/mL); in the assay on Fonsecaea compacta it was 8 µM (≈ 2.32 µg/mL); with Aspergillus fumigatus it was above 64 µM. Further, the MIC in the assay with Microsporum stood at 8 µM (≈ 2.32 µg/mL); with Candida albicans [2] it was 8 µM (≈ 2.32 µg/mL); against Candida albicans [3] it was 16 µM (≈ 4.63 µg/mL); with Candida albicans [4], 8 µM (≈ 2.32 µg/mL); in the assay with Candida albicans [5], 8 µM (≈ 2.32 µg/mL).
Turning to `CCCCCCCCNC1CCc2cc(O)ccc2C1` (stereo not drawn), the MIC against Candida albicans [1] is 0.0625 µM (≈ 0.0172 µg/mL); with Candida parapsilosis, 16 µM (≈ 4.41 µg/mL); in the assay on Cryptococcus neoformans, 8 µM (≈ 2.2 µg/mL); against Trichophyton rubrum, 4 µM (≈ 1.1 µg/mL); against Fonsecaea compacta, 2 µM (≈ 0.551 µg/mL); against Aspergillus fumigatus it was above 64 µM. The MIC in the assay on Microsporum amounted to 16 µM (≈ 4.41 µg/mL); in the assay with Candida albicans [2], 4 µM (≈ 1.1 µg/mL); with Candida albicans [3], 4 µM (≈ 1.1 µg/mL); against Candida albicans [4], 4 µM (≈ 1.1 µg/mL); against Candida albicans [5], 2 µM (≈ 0.551 µg/mL).
On to `CCCCCCCCCNC1CCc2c(cccc2OC)C1` (stereo not drawn), for which the MIC against Candida albicans [1] came out at 0.0625 µM (≈ 0.019 µg/mL); against Candida parapsilosis, 0.5 µM (≈ 0.152 µg/mL); in the assay with Cryptococcus neoformans it was 2 µM (≈ 0.607 µg/mL); against Trichophyton rubrum it was 2 µM (≈ 0.607 µg/mL); with Fonsecaea compacta, 0.5 µM (≈ 0.152 µg/mL); with Aspergillus fumigatus, 8 µM (≈ 2.43 µg/mL). Besides, the MIC in the assay with Microsporum was 4 µM (≈ 1.21 µg/mL); in the assay with Candida albicans [2], 16 µM (≈ 4.86 µg/mL); against Candida albicans [3], 16 µM (≈ 4.86 µg/mL); in the assay on Candida albicans [4], 16 µM (≈ 4.86 µg/mL); in the assay with Candida albicans [5], 8 µM (≈ 2.43 µg/mL).
Take `CCCCCCCCCNC1CCc2cc(O)ccc2C1` (stereo not drawn): the MIC in the assay with Candida albicans [1] turned out to be 0.0625 µM (≈ 0.0181 µg/mL); with Candida parapsilosis it was 4 µM (≈ 1.16 µg/mL); with Cryptococcus neoformans it was 0.5 µM (≈ 0.145 µg/mL); against Trichophyton rubrum, 1 µM (≈ 0.289 µg/mL); with Fonsecaea compacta, 1 µM (≈ 0.289 µg/mL); against Aspergillus fumigatus it was 32 µM (≈ 9.26 µg/mL). Besides, the MIC against Microsporum came to 0.5 µM (≈ 0.145 µg/mL); against Candida albicans [2] it was 4 µM (≈ 1.16 µg/mL); with Candida albicans [3] it was 4 µM (≈ 1.16 µg/mL); against Candida albicans [4], 4 µM (≈ 1.16 µg/mL); with Candida albicans [5], 2 µM (≈ 0.579 µg/mL).
In the case of `CCCCCCCCCCNC1CCc2cc(O)ccc2C1` (stereo not drawn), the MIC with Candida albicans [1] was found to be 0.0625 µM (≈ 0.019 µg/mL); with Candida parapsilosis, 2 µM (≈ 0.607 µg/mL); with Cryptococcus neoformans, 1 µM (≈ 0.303 µg/mL); in the assay on Trichophyton rubrum, 0.0625 µM (≈ 0.019 µg/mL); in the assay with Fonsecaea compacta, 0.25 µM (≈ 0.0759 µg/mL); in the assay with Aspergillus fumigatus, 16 µM (≈ 4.86 µg/mL). Also, the MIC against Microsporum is 8 µM (≈ 2.43 µg/mL); against Candida albicans [2], 2 µM (≈ 0.607 µg/mL); against Candida albicans [3], 4 µM (≈ 1.21 µg/mL); in the assay on Candida albicans [4] it was 2 µM (≈ 0.607 µg/mL); in the assay on Candida albicans [5], 2 µM (≈ 0.607 µg/mL).
Regarding `CCCCCCCCCCNC1CCc2cccc(O)c2C1` (stereo not drawn), the MIC against Candida albicans [1] was 0.0625 µM (≈ 0.019 µg/mL); against Candida parapsilosis, 16 µM (≈ 4.86 µg/mL); in the assay with Cryptococcus neoformans, 16 µM (≈ 4.86 µg/mL); in the assay on Trichophyton rubrum it was 8 µM (≈ 2.43 µg/mL); in the assay on Fonsecaea compacta, 64 µM (≈ 19.4 µg/mL); against Microsporum it was above 64 µM. Further, the minimal inhibitory concentration (MIC) against Candida albicans [2] amounted to 16 µM (≈ 4.86 µg/mL); against Candida albicans [3], 16 µM (≈ 4.86 µg/mL); against Candida albicans [4] it was 16 µM (≈ 4.86 µg/mL); with Candida albicans [5], 4 µM (≈ 1.21 µg/mL).
Take `CCCCCCCCCCNC1CCc2ccc(OC)cc2C1` (stereo not drawn): the MIC in the assay with Candida albicans [1] was found to be 0.0625 µM (≈ 0.0198 µg/mL); in the assay on Candida parapsilosis, 0.25 µM (≈ 0.0794 µg/mL); in the assay on Cryptococcus neoformans, 1 µM (≈ 0.318 µg/mL); against Trichophyton rubrum, 1 µM (≈ 0.318 µg/mL); in the assay with Fonsecaea compacta, 1 µM (≈ 0.318 µg/mL); against Aspergillus fumigatus, 16 µM (≈ 5.08 µg/mL). The MIC against Microsporum was found to be 2 µM (≈ 0.635 µg/mL); in the assay with Candida albicans [2], 4 µM (≈ 1.27 µg/mL); against Candida albicans [3], 4 µM (≈ 1.27 µg/mL); against Candida albicans [4], 4 µM (≈ 1.27 µg/mL); against Candida albicans [5], 2 µM (≈ 0.635 µg/mL).
For the molecule `CCCCCCCCCCNC1CCc2c(O)cccc2C1` (stereo not drawn), the MIC is 0.0312 µM (≈ 0.00948 µg/mL) in the assay on Candida albicans [1]; 32 µM (≈ 9.71 µg/mL) in the assay on Candida parapsilosis; 1 µM (≈ 0.303 µg/mL) against Cryptococcus neoformans; 4 µM (≈ 1.21 µg/mL) with Trichophyton rubrum; 1 µM (≈ 0.303 µg/mL) with Fonsecaea compacta; above 64 µM in the assay on Aspergillus fumigatus. The MIC with Microsporum stood at 1 µM (≈ 0.303 µg/mL); against Candida albicans [2], 32 µM (≈ 9.71 µg/mL); in the assay with Candida albicans [3] it was 16 µM (≈ 4.86 µg/mL); in the assay on Candida albicans [4], 32 µM (≈ 9.71 µg/mL); with Candida albicans [5] it was 32 µM (≈ 9.71 µg/mL).
Regarding `CCCCCCCCCNC1CCc2cc(OC)ccc2C1` (stereo not drawn), the MIC in the assay on Candida albicans [1] is 0.0625 µM (≈ 0.019 µg/mL); against Candida parapsilosis it was 0.5 µM (≈ 0.152 µg/mL); in the assay with Cryptococcus neoformans, 4 µM (≈ 1.21 µg/mL); against Trichophyton rubrum, 1 µM (≈ 0.303 µg/mL); in the assay on Fonsecaea compacta, 2 µM (≈ 0.607 µg/mL); with Aspergillus fumigatus, 64 µM (≈ 19.4 µg/mL). The MIC is 4 µM (≈ 1.21 µg/mL) in the assay on Microsporum; 0.0625 µM (≈ 0.019 µg/mL) in the assay with Candida albicans [2]; 0.125 µM (≈ 0.0379 µg/mL) against Candida albicans [3]; 0.0625 µM (≈ 0.019 µg/mL) against Candida albicans [4]; 0.0625 µM (≈ 0.019 µg/mL) with Candida albicans [5].
As to `CCCCCCCCCCNC1CCc2c(cccc2OC)C1` (stereo not drawn), the MIC is 0.0312 µM (≈ 0.00992 µg/mL) in the assay on Candida albicans [1]; 8 µM (≈ 2.54 µg/mL) against Candida parapsilosis; 1 µM (≈ 0.318 µg/mL) in the assay on Cryptococcus neoformans; 1 µM (≈ 0.318 µg/mL) against Trichophyton rubrum; 1 µM (≈ 0.318 µg/mL) against Fonsecaea compacta; 16 µM (≈ 5.08 µg/mL) with Aspergillus fumigatus. Moreover, the MIC with Microsporum was 4 µM (≈ 1.27 µg/mL); in the assay on Candida albicans [2], 8 µM (≈ 2.54 µg/mL); in the assay on Candida albicans [3], 8 µM (≈ 2.54 µg/mL); against Candida albicans [4], 4 µM (≈ 1.27 µg/mL); with Candida albicans [5] it was 4 µM (≈ 1.27 µg/mL).
As to `OC(Cn1cncn1)(Cn1cncn1)c1ccc(F)cc1F` [FLUCONAZOLE], the MIC is 8 µM (≈ 2.45 µg/mL) against Candida albicans [1]; 0.5 µM (≈ 0.153 µg/mL) against Candida parapsilosis; 2 µM (≈ 0.613 µg/mL) in the assay on Cryptococcus neoformans; 1 µM (≈ 0.306 µg/mL) in the assay with Trichophyton rubrum; 16 µM (≈ 4.9 µg/mL) against Fonsecaea compacta; above 64 µM with Aspergillus fumigatus. For the same molecule, the MIC in the assay on Microsporum was 16 µM (≈ 4.9 µg/mL); against Candida albicans [2] it was above 64 µM; in the assay on Candida albicans [3], above 64 µM; with Candida albicans [4], above 64 µM; against Candida albicans [5], above 64 µM.
On to `CC(=O)N1CCN(c2ccc(OC[C@@H]3CO[C@@](Cn4ccnc4)(c4ccc(Cl)cc4Cl)O3)cc2)CC1` [KETOCONAZOLE], for which the MIC was 8 µM (≈ 4.25 µg/mL) in the assay with Candida albicans [2], 8 µM (≈ 4.25 µg/mL) against Candida albicans [3], 4 µM (≈ 2.13 µg/mL) against Candida albicans [4] and 8 µM (≈ 4.25 µg/mL) against Candida albicans [5].
In the case of `CN(C/C=C/C#CC(C)(C)C)Cc1cccc2ccccc12` [TERBINAFINE], the MIC is 8 µM (≈ 2.33 µg/mL) in the assay on Candida albicans [2], 32 µM (≈ 9.33 µg/mL) against Candida albicans [3], 8 µM (≈ 2.33 µg/mL) in the assay with Candida albicans [4] and 4 µM (≈ 1.17 µg/mL) in the assay on Candida albicans [5].
